Bioassay records: PubChem, several laboratories
Autophagy HCS: autophagy modulation, high-content screen; 190,000 compounds, 0.98% hits; AID 463193; MEF GFP-LC3 puncta imaging; test concentration mostly 10 µM; calls only at 10 µM (by protocol);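 active = percentage of spot-positive cells more than 3 SD above its plate mean, without a fluorescence outlier flag or 80% toxicity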;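 note: spot-positive cell cutoff set from DMSO-treated cells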
Ins promoter up: MIN6 insulin promoter up-regulation | MIN6 insulin promoter-GFP reporter, high-content imaging; stronger effect = higher value | z-score at 5 µM | 190,000 compounds, 0.3% hits;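 active = z-score above 3 at 5 µM with at least 500 cells counted in the well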
bCat nuc transl: beta-catenin nuclear translocation modulation. HeLa beta-catenin nuclear translocation, immunofluorescence imaging. nuclear translocation activity, % at 5 µM. 190,000 compounds, 0.3% hits;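 active = nuclear translocation activity above 50% at 5 µM, with a well cell count of 50 or more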;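 note: per-cell ratio of nuclear to cytoplasmic median beta-catenin stain intensity; plate controls were DMSO negative control for no effect and GSK-3 inhibitor IX positive control for full effect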
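Test system: human HeLa cells, native beta-catenin. Compound dosing: 5 µM primary single dose, 0.1% DMSO, 0.02–20 µM confirmation series. Incubation: compound exposure 24 h at 37°C. Detection: beta-catenin immunostaining with DAPI counterstain, 20x imaging, 6 fields/well. Read-out basis: Nuclear/cytoplasmic beta-catenin signal ratio, % activation.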
MT stabilize HCS: microtubule stabilizers in HeLa cells; 200,000 compounds, 0.83% hits; HeLa tubulin immunostaining HCS, 24 h; share of cells brighter than vehicle mean+2SD; % tubulin-high responders, % at 10 µM;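 active = plate Z-score above 3 for both tubulin-high and condensed-nucleus cell shares, with cell loss under 80%, at 10 µM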;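 note: anti alpha tubulin signal scored within the nucleus-defined area of each cell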
Starred values were filed as active, the others as inactive; i = inactive; ? = inconclusive; . = no result given; + = active, no number. Compounds with a hit are over-represented: about 1.9% of the library has one in this group of screens.

SMILES	Autophagy HCS	Ins promoter up	bCat nuc transl	MT stabilize HCS
CCOC(=O)c1ccc(NC(=S)N(CCCN2CCN(CC)CC2)Cc2ccco2)cc1	+	-1.3	-4	4
O=C1CC(c2ccccc2)CC2=C1C=Nc1ccccc1N2 (stereo not drawn)	i	-0.24	4	21*
CCOC(=O)c1[nH]c(C)c(C(=O)c2ccc(C)cc2)c1C	i	-0.76	.	44*
C=CCSC1=NN2CCS(=O)(=O)N=C2S1	i	-0.11	3	4
CCCCNC(=O)c1onc(CSc2cccc3ccccc23)c1C(=O)O	i	-0.53	-1	3
CC1CC(C)CN(C(=O)c2cccc3c2-c2ccccc2C3=O)C1 (stereo not drawn)	.	4*	0	.
O=[N+]([O-])c1ccc(N/N=C/c2c[nH]c3ccccc23)c(S(=O)(=O)Nc2ccc(Cl)cc2)c1	+	.	1	4
CC1(C(=O)Oc2ccccc2)Cc2ccccc2C(=O)O1 (stereo not drawn)	i	1.6	-4	2
Nc1ccc2c(c1)nc(Cc1ccccc1)n2CCO	i	-0.31	0	3
Cc1ccc(CN2CCN(Cc3ccc(Oc4ncccn4)cc3)CC2CCO)cc1 (stereo not drawn)	i	-0.14	0	2
Cc1cc(NC(=O)/C(C#N)=C/c2ccc(-c3ccc(SC(F)F)cc3)o2)n(-c2ccccc2)n1	+	3.4*	-2	2
O=C(CSc1n[nH]c(=O)n1-c1ccc2c(c1)OCCO2)Nc1ccccc1	.	.	-2	.
Cc1cc(NC(=O)c2ccc([N+](=O)[O-])cc2)n(C)n1	.	0.29	0	.
Cc1cccc(Nc2c([N+](=O)[O-])c(=O)oc3ccccc23)c1	.	0.94	0	.
O=c1c(N2CCOCC2)c(N2CCOCC2)c1=O	.	3*	1	.
OCc1nc2ccccc2n1/N=C/c1cccs1	.	0.04	1	.
COc1ccc(/C=N/NC(=O)c2cccnc2)cc1Cn1nc([N+](=O)[O-])c(Br)c1C	+	0.63	-5	27*
CS(=O)(=O)n1nc(-c2ccc(Cl)cc2)nc1N	i	1.2	-2	2
CC1(C(=O)O)CCC(C(=O)N2CCCCC2)C1(C)C (stereo not drawn)	i	.	1	2
CSCCOC(=O)c1[nH]c2c(c1C)C(=O)CC(c1ccco1)C2 (stereo not drawn)	i	-0.45	92*	8
Cc1cccc(-n2nnnc2SCn2nnc3ccccc3c2=O)c1	+	.	.	3
CCNS(=O)(=O)c1ccc2c3c(cccc13)C(=O)N2	i	-0.81	.	1
COc1ccc(-c2nn(-c3ccccc3)cc2C(=O)N2c3ccc(C)cc3C3CN(C)CCC32)cc1 (stereo not drawn)	+	-1.2	1	3
COc1ccc(CCNC(=O)CSc2ccc(-c3ccncc3)nn2)cc1	i	0.65	-1	4
CCOC(=O)c1[nH]c2c(c1C)C(=O)CC(c1ccco1)C2 (stereo not drawn)	i	-0.51	118*	7
SMILES	Autophagy HCS	Ins promoter up	bCat nuc transl	MT stabilize HCS
O=C(CN1CCN(S(=O)(=O)c2ccc(Br)cc2)CC1)N/N=C/c1ccc(Cl)c([N+](=O)[O-])c1	i	0.89	0	13*
CC(C)C(=O)NNc1ccc(C(F)(F)F)cn1	.	0.25	-2	.
O=C1N/C(=C/c2ccc(Br)s2)C(=O)N1c1ccccc1	+	-0.35	0	2
COc1ccccc1NC(=S)N(Cc1ccco1)Cc1cc2cc(C)c(C)cc2[nH]c1=O	i	.	64*	7
CCOc1ccccc1NC(=S)N1CCN(c2nc(-c3ccc(F)cc3)cs2)CC1	i	-1.9	0	2
Cc1c(CN(C)Cc2cn(C)nc2-c2ccccc2F)[nH]c2ccccc12	+	-0.15	1	3
CCn1c(SCC(N)=O)nc2cc(S(=O)(=O)N3CCOCC3)ccc21	i	1.5	-2	4
Cc1ccc(OCCCN2C(=O)C(=O)c3cccc(C)c32)cc1	i	-0.87	-2	2
Cc1ccc(S(=O)(=O)Nc2c(C)nc3nc[nH]n3c2=O)c(C)c1	i	0.06	0	2
Cc1ccc(CNC(=O)CSCc2ccccc2)cc1	+	-0.07	1	3
O=C(CSc1nnc(-c2cccs2)n1-c1cccc(Cl)c1)c1cccc2c1OCCO2	i	0.61	.	3
Cc1cc(C)cc(NS(=O)(=O)c2cnc(Cl)c(Cl)c2)c1	i	0.18	-4	3
Clc1cccc(-c2nnc(SC/C=C/c3ccccc3)n2Cc2ccco2)c1	i	.	0	37*
CN(C)NC(=S)NC1(C)CCS(=O)(=O)C1 (stereo not drawn)	.	0.56	-1	.
CC(O)CNc1nc2ccccc2n1CC(=O)NCCc1ccc(Cl)cc1 (stereo not drawn)	i	-0.35	.	2
CCOc1ccc(S(=O)(=O)N(CC(=O)N/N=C/c2ccc(-c3ccc([N+](=O)[O-])cc3)o2)c2ccccc2)cc1	i	-0.09	60*	26*
COC(=O)c1ccc2c(c1)C(C)(C)C(/C=C/c1ccc(O)cc1)=[N+]2C	i	?	41	41*
CC(=O)c1c(C)[nH]c(C(=O)N2CCN(c3cc(Cl)ccc3C)CC2)c1C	i	1.5	.	53*
CCn1c(SCC(=O)c2c[nH]c3ccccc23)nc2cc(S(=O)(=O)N3CCOCC3)ccc21	i	3.1*	7	3
CCC(=O)Nc1cc(SCCO)cc([N+](=O)[O-])c1	i	.	.	3
Cn1cnc([N+](=O)[O-])c1SCC(O)CN1CCCCC1 (stereo not drawn)	+	-0.66	5	7
Brc1ccc(CSc2nnc(-c3ccccn3)n2Cc2ccco2)cc1	i	-1.3	100*	31
Cc1[nH]c2ccccc2c1C(=O)CCl	+	-0.65	4	2
CCCNC(=O)CSc1nc2ccc(OCC)cc2s1	i	0.2	-1	2
CC(=O)Nc1cccc2c1C(=O)N(c1ccc(OC(C)=O)cc1)C2=O	i	0.73	0	4
SMILES	Autophagy HCS	Ins promoter up	bCat nuc transl	MT stabilize HCS
COc1ccc(CN2C(=O)c3ccccc3C2C(=O)NC2CCC(C)CC2)c(OC)c1 (stereo not drawn)	i	-0.54	-2	1
Cc1cc(C)n(-c2nc3sc4c(c3c(=O)[nH]2)CCCC4)n1	+	.	3	2
COc1cc(OC)c(C2=NOC(C(=O)NCc3ccc4c(c3)OCO4)C2)cc1Cl (stereo not drawn)	i	-1.4	.	23*
CCc1c(C)nc2ncnn2c1NCCc1ccc(OC)cc1	i	?	85*	37*
O=C(c1ccc(Br)cc1)c1cc([N+](=O)[O-])ccc1N1CCCCC1	i	-2.3	63*	17*
Cc1nn(Cc2ccc(Cl)cc2)c(C)c1NC(=O)C(c1ccccc1)c1ccccc1	i	0.09	0	2
CCOC(=O)c1nn(-c2cccc(Cl)c2)c2nc(Nc3ccccc3)cc(=O)n12	i	0.84	.	3
COc1ccc(N2C(N)=C(C#N)C(c3cccnc3)C3=C2CC(C)(C)CC3=O)cc1 (stereo not drawn)	i	.	2	50*
COc1ccc(C2=Nn3c(nnc3-c3ccccn3)SC2)cc1	i	0.04	-1	52*
